Results from ChEMBL document CHEMBL4808183, “Betulonic Acid Derivatives Interfering with Human Coronavirus 229E Replication via the nsp15 Endoribonuclease” (J Med Chem, 2021).
The source made the active and inactive calls. The calls are words filed in the database; no cut-off is given here.

Assays:
Punta Toro virus = assay: Antiviral activity against Punta Toro virus; assay type: functional, organism-based
Human adenovirus 2 = assay: Antiviral activity against Adenovirus; assay type: functional
[1] = tested on: Vesicular stomatitis virus; assay: Antiviral activity against Vesicular stomatitis virus; assay type: functional, organism-based
Sindbis virus = assay: Antiviral activity against Sindbis virus; assay type: functional, organism-based
[2] = tested on: Respiratory syncytial virus; assay: Antiviral activity against Respiratory syncytial virus; assay type: functional, organism-based
[3] = (§1) Antiviral activity against Human coronavirus 229E infected in human embryonic lung fibroblast cells assessed as reduction in virus-induced cytopathic effect incubated for 5 days by MTS cell viability assay; assay type: functional, cell-based; conditions: 120 h
Summary of the method: (§2)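 Confluent HEL cell cultures given serial compound dilutions together with HCoV-229E at MOI 100 and held 5 days at 35 °C. Virus-induced CPE was scored by microscopy. MTS reagent was then added and absorbance at 490 nm read 24 h later. EC50 was taken from the MTS or microscopic read-out and CC50 from MTS. SI = CC50/EC50, both by MTS. Mean ± SEM of three independent experiments.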

Vaccinia virus = assay: Antiviral activity against Vaccinia virus; assay type: functional, organism-based; conditions: Orthopoxvirus vaccinia
Yellow fever virus = assay: Antiviral activity against Yellow fever virus; assay type: functional, organism-based
Coxsackievirus B4 = assay: Antiviral activity against Coxsackie B4 virus; assay type: functional, organism-based
Reovirus sp. = assay: Antiviral activity against Reovirus-1; assay type: functional, organism-based
Human respirovirus 3 = assay: Antiviral activity against Parainfluenza-3 virus; assay type: functional, organism-based
[4] = tested on: Herpes simplex virus unknown type; assay: Antiviral activity against Herpes simplex virus; assay type: functional
[5] = Cytotoxicity against mock-infected human embryonic lung fibroblast cells incubated for 5 days by MTS assay; assay type: cell-based; conditions: time 5 day; summary of the method: as §2
[6] = Antiviral activity against Human coronavirus 229E infected in human embryonic lung fibroblast cells assessed as reduction in virus-induced cytopathic effect incubated for 5 days by microscopy; assay type: functional, cell-based; conditions: 120 h; summary of the method: as §2
Influenza A virus = assay: Antiviral activity against Influenza virus; assay type: functional
[7] = tested on: Human immunodeficiency virus; assay: Antiviral activity against HIV; assay type: functional, organism-based
[8] = as §1, with “Selectivity index, ratio of CC50 for cytotoxicity against mock-infected human embryonic lung fibroblast cells incubated for 5 days by MTS assay to EC50 for antiviral” for “Antiviral”; assay type: toxicity, cell-based; conditions: time 5 day, read-out: Ratio CC50/EC50; summary of the method: as §2

Row | SMILES | Activity (Punta Toro virus) | Activity (Human adenovirus 2) | Activity [1] | Activity (Sindbis virus) | Activity [2] | EC50 [3] | Activity (Vaccinia virus) | Activity (Yellow fever virus) | Activity (Coxsackievirus B4) | Activity (Reovirus sp.) | Activity (Human respirovirus 3) | Activity [4] | CC50 at 120 h [5] | EC50 [6] | Activity (Influenza A virus) | Activity [7] | selectivity ratio at 120 h [8]
1 | C=C(C)[C@@H]1CC[C@]2(C(=O)O)CC[C@]3(C)[C@H](CC[C@@H]4[C@@]5(C)Cc6nnn(Cc7ccco7)c6C(C)(C)[C@@H]5CC[C@]43C)[C@@H]12 | inactive | inactive | inactive | inactive | inactive | 2.6 µM | inactive | inactive | inactive | inactive | inactive | inactive | 20 µM | 1.1 µM | inactive | inactive | 8
2 | C=C(C)[C@@H]1CC[C@]2(C(=O)O)CC[C@]3(C)[C@H](CC[C@@H]4[C@@]5(C)Cc6nnn(CCO)c6C(C)(C)[C@@H]5CC[C@]43C)[C@@H]12 | inactive | inactive | inactive | inactive | inactive | 3.3 µM | inactive | inactive | inactive | inactive | inactive | inactive | 4.9 µM | 2.2 µM | inactive | inactive | 1.5
3 | C=C(C)[C@@H]1CC[C@]2(C(=O)O)CC[C@]3(C)[C@H](CC[C@@H]4[C@@]5(C)Cc6nnn(Cc7cc(OC)c(OC)c(OC)c7)c6C(C)(C)[C@@H]5CC[C@]43C)[C@@H]12 | inactive | inactive | inactive | inactive | inactive | 1.9 µM | inactive | inactive | inactive | inactive | inactive | inactive | 10 µM | 1.6 µM | inactive | inactive | 5
4 | C=C(C)[C@@H]1CC[C@]2(C(=O)O)CC[C@]3(C)[C@H](CC[C@@H]4[C@@]5(C)Cc6nnn(CCCCCCC)c6C(C)(C)[C@@H]5CC[C@]43C)[C@@H]12 | inactive | inactive | inactive | inactive | inactive | 2 µM | inactive | inactive | inactive | inactive | inactive | inactive | 16 µM | 1.1 µM | inactive | inactive | 8
5 | C=C(C)[C@@H]1CC[C@]2(C(=O)O)CC[C@]3(C)[C@H](CC[C@@H]4[C@@]5(C)CCC(=O)C(C)(C)[C@@H]5CC[C@]43C)[C@@H]12 [BETUNOLIC ACID] |  |  |  |  |  | > 100 µM |  |  |  |  |  |  | > 100 µM | > 100 µM |  |  | 
6 | C=C(C)[C@@H]1CC[C@]2(C(=O)O)CC[C@]3(C)[C@H](CC[C@@H]4[C@@]5(C)Cc6nnn(Cc7ccccc7)c6C(C)(C)[C@@H]5CC[C@]43C)[C@@H]12 | inactive | inactive | inactive | inactive | inactive | 0.85 µM | inactive | inactive | inactive | inactive | inactive | inactive | 12 µM | 0.71 µM | inactive | inactive | 14
7 | C=C(C)[C@@H]1CC[C@]2(C(=O)O)CC[C@]3(C)[C@H](CC[C@@H]4[C@@]5(C)Cc6nnn(CCc7c[nH]c8ccccc78)c6C(C)(C)[C@@H]5CC[C@]43C)[C@@H]12 | inactive | inactive | inactive | inactive | inactive | 0.56 µM | inactive | inactive | inactive | inactive | inactive | inactive | 3.2 µM | 0.24 µM | inactive | inactive | 6
8 | C=C(C)[C@@H]1CC[C@]2(C(=O)O)CC[C@]3(C)[C@H](CC[C@@H]4[C@@]5(C)Cc6nnn(Cc7ccc(C)cc7)c6C(C)(C)[C@@H]5CC[C@]43C)[C@@H]12 | inactive | inactive | inactive | inactive | inactive | 6.2 µM | inactive | inactive | inactive | inactive | inactive | inactive | 57 µM | 3.3 µM | inactive | inactive | 9
9 | C=C(C)[C@@H]1CC[C@]2(C(=O)O)CC[C@]3(C)[C@H](CC[C@@H]4[C@@]5(C)Cc6nnn(Cc7ccc(N(C)C)cc7)c6C(C)(C)[C@@H]5CC[C@]43C)[C@@H]12 | inactive | inactive | inactive | inactive | inactive | 0.54 µM | inactive | inactive | inactive | inactive | inactive | inactive | 16 µM | 0.51 µM | inactive | inactive | 31
10 | C=C(C)[C@@H]1CC[C@]2(C(=O)O)CC[C@]3(C)[C@H](CC[C@@H]4[C@@]5(C)Cc6nnn(CC7CCCCC7)c6C(C)(C)[C@@H]5CC[C@]43C)[C@@H]12 | inactive | inactive | inactive | inactive | inactive | 13 µM | inactive | inactive | inactive | inactive | inactive | inactive | 79 µM | 14 µM | inactive | inactive | 
11 | C=C(C)[C@@H]1CC[C@]2(C(=O)O)CC[C@]3(C)[C@H](CC[C@@H]4[C@@]5(C)Cc6nnn(Cc7ccc8c(c7)OCO8)c6C(C)(C)[C@@H]5CC[C@]43C)[C@@H]12 | inactive | inactive | inactive | inactive | inactive | 1.9 µM | inactive | inactive | inactive | inactive | inactive | inactive | 15 µM | 1.5 µM | inactive | inactive | 8
12 | C=C(C)[C@@H]1CC[C@]2(C(=O)O)CC[C@]3(C)[C@H](CC[C@@H]4[C@@]5(C)Cc6nnn(Cc7cccc8[nH]ccc78)c6C(C)(C)[C@@H]5CC[C@]43C)[C@@H]12 | inactive | inactive | inactive | inactive | inactive | 0.092 µM | inactive | inactive | inactive | inactive | inactive | inactive | 2.4 µM | 0.1 µM | inactive | inactive | 27
13 | C=C(C)[C@@H]1CC[C@]2(CO)CC[C@]3(C)[C@H](CC[C@@H]4[C@@]5(C)CC[C@H](O)C(C)(C)[C@@H]5CC[C@]43C)[C@@H]12 [BETULIN] |  |  |  |  |  | > 100 µM |  |  |  |  |  |  | 7.6 µM | 11 µM |  |  | 
14 | CC(C)[C@@H]1CC[C@]2(C)CC[C@]3(C)[C@H](CC[C@@H]4[C@@]5(C)Cc6nnn([C@@H](C)c7ccccc7)c6C(C)(C)[C@@H]5CC[C@]43C)[C@@H]12 | inactive | inactive | inactive | inactive | inactive |  | inactive | inactive | inactive | inactive | inactive | inactive |  |  | inactive | inactive | 
